# Data published in ChEMBL document CHEMBL4270642, “Boronic ester-linked macrocyclic lipopeptides as serine protease inhibitors targeting Escherichia coli type I signal peptidase” (Eur J Med Chem, 2018).
# pIC50: −log10 of the molar value. Square brackets hold non-standard residues; d marks the D form. Peptide text beside a SMILES is read from it. * marks the point of attachment. Benzoyl(4-(4-hexylphenyl)) = CCCCCCc1ccc(-c2ccc(C(=O)*)cc2)cc1; boroAla = C[C@H](N*)B(O)O; Orn = NCCC[C@H](N)C(=O)O
# Assays:
# [1] = Hemolytic activity in human RBC at 100 uM after 45 mins by spectrophotometric method relative to control; type: ADME, cell-based, Erythrocyte; details: red blood cells (erythrocytes), read-out: Activity
# Procedure, shortened: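 Heparinized human blood; red cells washed three times in Tyrode buffer pH 7.4. Compound at 100 µM final with 1% DMSO and 50% RBC, shaken (250 rpm) 45 min at 37 °C. Cells pelleted (1000 × g, 10 min); supernatant haemoglobin at 540 nm. Percent lysis relative to buffer-only and 2% Triton X-100 controls.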
# [2] = target: Signal peptidase I (Escherichia coli K-12, UniProt P00803); test: Inhibition of Escherichia coli type 1 signal peptidase lepB preincubated for 10 mins followed by Dabcyl-VGGTATAYGAFSRPGLE-(EDANS)-OH substrate addition measured after 2 hrs by FRET based assay
# Procedure, shortened: (§1)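 EcLepB (about 50 nM estimated) preincubated 10 min with compound. Reaction started with Dabcyl/EDANS FRET peptide at 8 µM final (Km 20 µM). Fluorescence followed continuously at 535 nm, 22 °C, for 2 h. Cleavage rates plotted against inhibitor concentration; IC50 from non-linear regression of sigmoidal dose-response curves.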
# [3] = test system: Escherichia coli; test: Antibacterial activity against Escherichia coli ATCC 25922 after 16 to 20 hrs by broth microdilution method; type: functional
# Procedure, shortened: (§2)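 Broth microdilution in cation-adjusted Mueller-Hinton II per EUCAST/CLSI; two-fold compound series 64 down to 0.25 µg/mL final. Inoculum from fresh colonies (non-selective agar, 18-24 h, 35 ± 2 °C), adjusted to 0.5 McFarland, diluted to about 5 × 10^5 CFU/mL final. Static incubation 16-20 h at 35 ± 2 °C; MIC read visually as complete growth inhibition against medium-only wells.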
# [4] = test system: Escherichia coli; test: Antibacterial activity against tolC deficient Escherichia coli CH3130 after 16 to 20 hrs by broth microdilution method; type: functional; procedure, shortened: as §2
# [5] = test system: Escherichia coli; test: Antibacterial activity against Escherichia coli D22 CGSG 5163 harboring Ips mutant after 16 to 20 hrs by broth microdilution method; type: functional
# Procedure, shortened: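 Broth microdilution in cation-adjusted Mueller-Hinton II broth, following EUCAST and CLSI guidelines. Two-fold series at final concentrations 64 down to 0.25 µg/mL, with medium-only and growth controls. Inoculum from fresh colonies (18-24 h, 35 °C ± 2 °C) adjusted to 0.5 McFarland, final ≈5 × 10^5 CFU/mL. Plates incubated unshaken 16-20 h at 35 °C ± 2 °C. MIC read visually as complete inhibition of growth.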
# [6] = test system: Pseudomonas aeruginosa; test: Antibacterial activity against Pseudomonas aeruginosa PAO1 after 16 to 20 hrs by broth microdilution method; type: functional; procedure, shortened: as §2
# [7] = test system: Pseudomonas aeruginosa; test: Antibacterial activity against efflux defective Pseudomonas aeruginosa PAO750 after 16 to 20 hrs by broth microdilution method; type: functional; procedure, shortened: as §2
# [8] = test system: Klebsiella pneumoniae; test: Antibacterial activity against Klebsiella pneumoniae ATCC 13883 after 16 to 20 hrs by broth microdilution method; type: functional; procedure, shortened: as §2
# [9] = test system: HepG2; test: Cytotoxicity against human HepG2 cells after 72 hrs by FMSA; type: cell-based; details: HepG2, 72 h
# Procedure, shortened: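 HepG2 (ATCC) grown in EMEM with 10% FBS, pen/strep, 2 mM L-glutamine, used up to 20 passages. Seeded at 1000 cells/well, cultured overnight, then dosed acoustically from DMSO stocks. Eight two-fold dilutions in duplicate from top 64 or 32 µM; 72 h at 37 °C, 5% CO2. Fluorescein diacetate hydrolysis read at ex 485/em 530 nm; IC50 by non-linear regression.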
# [10] = test system: Acinetobacter baumannii; test: Antibacterial activity against Acinetobacter baumannii ATCC 19606 after 16 to 20 hrs by broth microdilution method; type: functional; details: ATCC 19606 = CIP 70.34 = JCM 6841; procedure, shortened: as §2
# [11] = test system: Staphylococcus aureus; test: Antibacterial activity against Staphylococcus aureus ATCC 29213 after 16 to 20 hrs by broth microdilution method; type: functional; procedure, shortened: as §2
# [12] = target: Signal peptidase I (Escherichia coli K-12) (UniProt P00803); test: Inhibition of Escherichia coli type 1 signal peptidase lepB assessed as residual activity at 10 uM preincubated for 10 mins followed by Dabcyl-VGGTATAYGAFSRPGLE-(EDANS)-OH substrate addition measured after 2 hrs by FRET based assay (reference value: 100%); procedure, shortened: as §1
# [13] = target: Signal peptidase I (Escherichia coli K-12) (UniProt P00803); test: Inhibition of Escherichia coli type 1 signal peptidase lepB assessed as residual activity at 5 uM preincubated for 10 mins followed by Dabcyl-VGGTATAYGAFSRPGLE-(EDANS)-OH substrate addition measured after 2 hrs by FRET based assay (reference value: 100%); procedure, shortened: as §1
# [14] = target: Signal peptidase I (Escherichia coli K-12) (UniProt P00803); test: Inhibition of Escherichia coli type 1 signal peptidase lepB assessed as residual activity at 2.5 uM preincubated for 10 mins followed by Dabcyl-VGGTATAYGAFSRPGLE-(EDANS)-OH substrate addition measured after 2 hrs by FRET based assay (reference value: 100%); procedure, shortened: as §1
# [15] = target: Signal peptidase I (Escherichia coli K-12) (UniProt P00803); test: Inhibition of Escherichia coli type 1 signal peptidase lepB assessed as residual activity at 1.25 uM preincubated for 10 mins followed by Dabcyl-VGGTATAYGAFSRPGLE-(EDANS)-OH substrate addition measured after 2 hrs by FRET based assay (reference value: 100%); procedure, shortened: as §1
# [16] = target: Signal peptidase I (Escherichia coli K-12) (UniProt P00803); test: Inhibition of Escherichia coli type 1 signal peptidase lepB assessed as residual activity at 0.625 uM preincubated for 10 mins followed by Dabcyl-VGGTATAYGAFSRPGLE-(EDANS)-OH substrate addition measured after 2 hrs by FRET based assay (reference value: 100%); procedure, shortened: as §1
# [17] = target: Signal peptidase I (Escherichia coli K-12) (UniProt P00803); test: Inhibition of Escherichia coli type 1 signal peptidase lepB assessed as residual activity at 0.3125 uM preincubated for 10 mins followed by Dabcyl-VGGTATAYGAFSRPGLE-(EDANS)-OH substrate addition measured after 2 hrs by FRET based assay (reference value: 100%); procedure, shortened: as §1
# [18] = target: Signal peptidase I (Escherichia coli K-12) (UniProt P00803); test: Inhibition of Escherichia coli type 1 signal peptidase lepB assessed as residual activity at 0.1563 uM preincubated for 10 mins followed by Dabcyl-VGGTATAYGAFSRPGLE-(EDANS)-OH substrate addition measured after 2 hrs by FRET based assay (reference value: 100%); procedure, shortened: as §1
# [19] = target: Signal peptidase I (Escherichia coli K-12) (UniProt P00803); test: Inhibition of Escherichia coli type 1 signal peptidase lepB assessed as residual activity at 0.0781 uM preincubated for 10 mins followed by Dabcyl-VGGTATAYGAFSRPGLE-(EDANS)-OH substrate addition measured after 2 hrs by FRET based assay (reference value: 100%); procedure, shortened: as §1
# [20] = target: Signal peptidase I (Escherichia coli K-12) (UniProt P00803); test: Inhibition of Escherichia coli type 1 signal peptidase lepB assessed as residual activity at 0.0391 uM preincubated for 10 mins followed by Dabcyl-VGGTATAYGAFSRPGLE-(EDANS)-OH substrate addition measured after 2 hrs by FRET based assay (reference value: 100%); procedure, shortened: as §1
# [21] = target: Signal peptidase I (Escherichia coli K-12) (UniProt P00803); test: Inhibition of Escherichia coli type 1 signal peptidase lepB assessed as residual activity at 0.0195 uM preincubated for 10 mins followed by Dabcyl-VGGTATAYGAFSRPGLE-(EDANS)-OH substrate addition measured after 2 hrs by FRET based assay (reference value: 100%); procedure, shortened: as §1
# [22] = target: Signal peptidase I (Escherichia coli K-12) (UniProt P00803); test: Inhibition of Escherichia coli type 1 signal peptidase lepB assessed as residual activity at 0.0098 uM preincubated for 10 mins followed by Dabcyl-VGGTATAYGAFSRPGLE-(EDANS)-OH substrate addition measured after 2 hrs by FRET based assay (reference value: 100%); procedure, shortened: as §1
# [23] = target: Signal peptidase I (Escherichia coli K-12) (UniProt P00803); test: Inhibition of Escherichia coli type 1 signal peptidase lepB assessed as residual activity at 0.0049 uM preincubated for 10 mins followed by Dabcyl-VGGTATAYGAFSRPGLE-(EDANS)-OH substrate addition measured after 2 hrs by FRET based assay (reference value: 100%); procedure, shortened: as §1
# [24] = target: Signal peptidase I (Escherichia coli K-12) (UniProt P00803); test: Inhibition of Escherichia coli type 1 signal peptidase lepB assessed as residual activity at 0.0024 uM preincubated for 10 mins followed by Dabcyl-VGGTATAYGAFSRPGLE-(EDANS)-OH substrate addition measured after 2 hrs by FRET based assay (reference value: 100%); procedure, shortened: as §1
# [25] = target: Signal peptidase I (Escherichia coli K-12) (UniProt P00803); test: Inhibition of Escherichia coli type 1 signal peptidase lepB assessed as residual activity at 0.0012 uM preincubated for 10 mins followed by Dabcyl-VGGTATAYGAFSRPGLE-(EDANS)-OH substrate addition measured after 2 hrs by FRET based assay (reference value: 100%); procedure, shortened: as §1
# [26] = target: Signal peptidase I (Escherichia coli K-12) (UniProt P00803); test: Inhibition of Escherichia coli type 1 signal peptidase lepB assessed as residual activity at 0.0006 uM preincubated for 10 mins followed by Dabcyl-VGGTATAYGAFSRPGLE-(EDANS)-OH substrate addition measured after 2 hrs by FRET based assay (reference value: 100%); procedure, shortened: as §1
# Sequence of Signal peptidase I (P00803 whole entry): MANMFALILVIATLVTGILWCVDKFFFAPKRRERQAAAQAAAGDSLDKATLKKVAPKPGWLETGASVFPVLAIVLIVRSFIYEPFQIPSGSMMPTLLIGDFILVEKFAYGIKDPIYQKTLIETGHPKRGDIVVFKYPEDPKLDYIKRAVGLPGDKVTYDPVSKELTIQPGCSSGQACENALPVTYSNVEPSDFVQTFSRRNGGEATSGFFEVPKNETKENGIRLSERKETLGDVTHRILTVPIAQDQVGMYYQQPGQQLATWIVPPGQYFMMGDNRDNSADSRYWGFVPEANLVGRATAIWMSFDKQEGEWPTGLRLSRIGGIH
# Sequence of Signal peptidase I (Escherichia coli K-12) (P00803 whole entry): as above
SMILES,"hemolysis at 0.75 h, 100 µM [1] [%]",pIC50 [2],MIC [3] [mg/L],MIC [4] [mg/L],MIC [5] [mg/L],MIC [6] [mg/L],MIC [7] [mg/L],MIC [8] [mg/L],pIC50 [9],MIC [10] [mg/L],MIC [11] [mg/L],Activity [12] [%],Activity [13] [%],Activity [14] [%],Activity [15] [%],Activity [16] [%],Activity [17] [%],Activity [18] [%],Activity [19] [%],Activity [20] [%],also measured
CCCCCCc1ccc(-c2ccc(C(=O)N[C@@H](CCCN)C(=O)N[C@H](C(=O)N[C@@H](C)C(=O)N[C@@H](CC(N)=O)C(=O)N[C@@H](C)B(O)O)[C@@H](C)O)cc2)cc1 ({Benzoyl(4-(4-hexylphenyl))}-[Orn]TAN-boroAla),4.8,7.28,8,1,0.5,64,16,2,5.00,4,0.025,5.8,6.7,8.8,15.6,20.6,20.3,19.2,25.7,57.5,Activity [21]: 84.8%; Activity [22]: 89.3%; Activity [23]: 93.9%; Activity [24]: 87%; Activity [25]: 97.7%; Activity [26]: 95.9%
CCCCCCC#Cc1cncc(C(=O)N[C@@H](CCCN)C(=O)N[C@H](C(=O)N[C@@H](C)C(=O)N[C@H]2Cc3cn(nn3)CCO[C@@H]3C[C@@H]4OB(O[C@@H]4C3)[C@H](C)NC2=O)[C@@H](C)O)c1,0.01,7.39,> 64,64,> 64,> 64,> 64,> 64,< 4.19,> 64,32,-1.2,2.3,8.2,7.9,13,13.4,10.6,26.8,53.7,Activity [21]: 75.2%; Activity [22]: 82.7%; Activity [23]: 91%; Activity [24]: 93.6%; Activity [25]: 106%
CCCCCCc1ccc(-c2nc3cc(C(=O)N[C@@H](CCCN)C(=O)N[C@H](C(=O)N[C@@H](C)C(=O)N[C@H]4Cc5cn(nn5)CCO[C@@H]5C[C@@H]6OB(O[C@@H]6C5)[C@H](C)NC4=O)[C@@H](C)O)ccc3[nH]2)cc1,0.5,7.54,> 64,16,64,> 64,64,64,4.61,64,4,6.3,-0.1,2.8,5.4,8.6,6.8,7.2,16.5,40.6,Activity [21]: 63.2%; Activity [22]: 86.3%; Activity [23]: 88.3%; Activity [24]: 92.8%; Activity [25]: 100%
